Data: the M2OR odorant receptor database

Legend:
Conditions in all cases: stereoisomer not certain
OR11H1 (Homo sapiens) = OR11H1 (Homo sapiens) (UniProt Q8NG94)
Summary of the method: (§1)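 Each entry records the cell line, G-protein, co-transfected protein and tags used. Methods varied with the source, often transient luciferase assays in mammalian cell lines. A receptor–molecule pair is called responsive (active) if the original authors judged its signal statistically different from baseline and non-responsive (inactive) otherwise.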

OR11H12 (Homo sapiens) = OR11H12 (Homo sapiens) (UniProt B2RN74)
Sequence of OR11H12 (Homo sapiens) (B2RN74 whole entry): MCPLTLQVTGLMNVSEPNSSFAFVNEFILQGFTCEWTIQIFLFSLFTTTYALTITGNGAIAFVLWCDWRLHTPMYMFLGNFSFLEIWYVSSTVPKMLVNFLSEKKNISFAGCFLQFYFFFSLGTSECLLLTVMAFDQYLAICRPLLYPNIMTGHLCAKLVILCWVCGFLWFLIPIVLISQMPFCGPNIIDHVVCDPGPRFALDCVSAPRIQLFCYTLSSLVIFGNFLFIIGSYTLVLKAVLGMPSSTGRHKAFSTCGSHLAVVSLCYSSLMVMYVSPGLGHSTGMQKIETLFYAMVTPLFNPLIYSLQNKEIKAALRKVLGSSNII
Summary of the method: as §1

OR11H2 (Homo sapiens) = OR11H2 (Homo sapiens) (UniProt Q8NH07)
Sequence of OR11H2 (Homo sapiens) (Q8NH07 whole entry): as the sequence (B2RN74 whole entry) above, with Q7H, T33S, T49I, W68R, C156Y, M181K, R199L, S269P counted along it
Summary of the method: as §1

OR11H4 (Homo sapiens) = OR11H4 (Homo sapiens) (UniProt Q8NGC9)
Sequence of OR11H4 (Homo sapiens) (Q8NGC9 whole entry): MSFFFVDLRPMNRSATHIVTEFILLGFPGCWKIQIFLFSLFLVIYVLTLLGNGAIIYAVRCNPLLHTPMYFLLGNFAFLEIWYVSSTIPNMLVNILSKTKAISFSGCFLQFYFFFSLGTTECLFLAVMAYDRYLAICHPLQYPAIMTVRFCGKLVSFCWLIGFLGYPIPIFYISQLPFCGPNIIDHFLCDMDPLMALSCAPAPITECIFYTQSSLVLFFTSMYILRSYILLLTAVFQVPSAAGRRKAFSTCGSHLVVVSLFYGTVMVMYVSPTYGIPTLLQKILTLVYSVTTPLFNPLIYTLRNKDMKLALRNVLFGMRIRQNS
Summary of the method: as §1

OR11H6 (Homo sapiens) = OR11H6 (Homo sapiens) (UniProt Q8NGC7)
Sequence of OR11H6 (Homo sapiens) (Q8NGC7 whole entry): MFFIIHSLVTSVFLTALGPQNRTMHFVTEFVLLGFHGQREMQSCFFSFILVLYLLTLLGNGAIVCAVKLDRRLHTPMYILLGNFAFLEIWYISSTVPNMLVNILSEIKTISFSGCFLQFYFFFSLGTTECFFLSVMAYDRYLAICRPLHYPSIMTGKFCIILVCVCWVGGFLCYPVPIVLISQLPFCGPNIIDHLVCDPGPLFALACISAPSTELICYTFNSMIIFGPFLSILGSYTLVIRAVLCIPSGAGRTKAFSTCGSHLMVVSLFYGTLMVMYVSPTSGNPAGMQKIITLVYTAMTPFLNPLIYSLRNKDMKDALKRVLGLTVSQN
Summary of the method: as §1

OR11L1 (Homo sapiens) = OR11L1 (Homo sapiens) (UniProt Q8NGX0)
Sequence of OR11L1 (Homo sapiens) (Q8NGX0 whole entry): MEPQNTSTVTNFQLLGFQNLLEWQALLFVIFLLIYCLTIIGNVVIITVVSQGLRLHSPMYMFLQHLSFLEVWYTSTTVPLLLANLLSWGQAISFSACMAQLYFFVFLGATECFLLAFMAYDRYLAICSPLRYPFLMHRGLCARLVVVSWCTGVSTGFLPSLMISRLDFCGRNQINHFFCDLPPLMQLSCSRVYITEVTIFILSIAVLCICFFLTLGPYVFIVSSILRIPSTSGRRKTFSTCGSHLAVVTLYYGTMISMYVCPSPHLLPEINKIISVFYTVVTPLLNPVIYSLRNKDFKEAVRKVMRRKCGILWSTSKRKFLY
Summary of the method: as §1

OR12D2 (Homo sapiens) = OR12D2 (Homo sapiens) (UniProt P58182)
Sequence of OR12D2 (Homo sapiens) (P58182 whole entry): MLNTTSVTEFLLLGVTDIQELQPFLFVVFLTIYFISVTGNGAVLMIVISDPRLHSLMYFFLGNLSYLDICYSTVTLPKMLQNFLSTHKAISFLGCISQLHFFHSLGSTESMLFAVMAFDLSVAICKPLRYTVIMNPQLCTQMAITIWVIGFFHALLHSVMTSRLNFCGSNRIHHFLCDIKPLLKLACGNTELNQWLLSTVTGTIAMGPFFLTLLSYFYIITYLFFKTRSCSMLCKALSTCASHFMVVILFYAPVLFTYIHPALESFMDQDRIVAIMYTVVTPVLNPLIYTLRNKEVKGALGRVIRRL
Summary of the method: as §1

OR12D3 (Homo sapiens) = OR12D3 (Homo sapiens) (UniProt Q9UGF7)
Sequence of OR12D3 (Homo sapiens) (Q9UGF7 whole entry): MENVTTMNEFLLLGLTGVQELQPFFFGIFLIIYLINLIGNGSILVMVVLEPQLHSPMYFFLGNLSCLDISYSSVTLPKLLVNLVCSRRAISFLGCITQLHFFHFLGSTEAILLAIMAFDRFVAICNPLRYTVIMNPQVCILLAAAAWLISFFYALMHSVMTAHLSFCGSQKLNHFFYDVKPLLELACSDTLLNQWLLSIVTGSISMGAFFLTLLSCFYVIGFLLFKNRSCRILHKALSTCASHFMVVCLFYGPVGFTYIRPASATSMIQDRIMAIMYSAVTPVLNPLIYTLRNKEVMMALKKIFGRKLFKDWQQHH
Summary of the method: as §1

OR11H7 (Homo sapiens) = OR11H7 (Homo sapiens) (UniProt Q8NGC8)
Sequence of OR11H7 (Homo sapiens) (Q8NGC8 whole entry): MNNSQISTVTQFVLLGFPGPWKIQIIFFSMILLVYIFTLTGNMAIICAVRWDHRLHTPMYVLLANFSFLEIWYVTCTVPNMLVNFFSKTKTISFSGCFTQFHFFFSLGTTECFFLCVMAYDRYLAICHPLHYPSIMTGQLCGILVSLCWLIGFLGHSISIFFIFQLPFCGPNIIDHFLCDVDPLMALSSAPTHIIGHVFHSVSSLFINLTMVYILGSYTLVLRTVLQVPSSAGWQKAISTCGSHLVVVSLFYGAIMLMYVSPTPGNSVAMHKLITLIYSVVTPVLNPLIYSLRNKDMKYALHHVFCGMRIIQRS
Summary of the method: as §1

OR12D1 (Homo sapiens) = OR12D1 (Homo sapiens) (UniProt P0DN82)
Sequence of OR12D1 (Homo sapiens) (P0DN82 as listed by the source): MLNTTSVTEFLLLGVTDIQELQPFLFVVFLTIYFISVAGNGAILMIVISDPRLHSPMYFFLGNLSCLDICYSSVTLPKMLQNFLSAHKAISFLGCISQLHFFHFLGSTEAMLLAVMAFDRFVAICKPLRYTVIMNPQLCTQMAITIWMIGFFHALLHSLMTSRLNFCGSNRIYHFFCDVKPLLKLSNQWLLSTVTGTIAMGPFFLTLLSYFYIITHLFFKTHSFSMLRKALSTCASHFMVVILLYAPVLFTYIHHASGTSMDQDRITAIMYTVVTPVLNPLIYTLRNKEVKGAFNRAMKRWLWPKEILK
Summary of the method: as §1

Measured: odorant receptor agonist call

Sequence of OR11H1 (Homo sapiens) (Q8NG94 whole entry): as the sequence (B2RN74 whole entry) above, with T33S, W68R, C156Y, V240M counted along it

C=CCOC(=O)Cc1ccccc1
inactive: OR11H1 (Homo sapiens) | OR11H12 (Homo sapiens) | OR11H2 (Homo sapiens) | OR11H4 (Homo sapiens) | OR11H6 (Homo sapiens) | OR11L1 (Homo sapiens) | OR12D2 (Homo sapiens) | OR12D3 (Homo sapiens)

Cc1c([N+](=O)[O-])c(C)c([N+](=O)[O-])c(C(C)(C)C)c1[N+](=O)[O-]
inactive: OR11H1 (Homo sapiens) | OR11H12 (Homo sapiens) | OR11H2 (Homo sapiens) | OR11H4 (Homo sapiens) | OR11H6 (Homo sapiens) | OR11H7 (Homo sapiens) | OR11L1 (Homo sapiens) | OR12D1 (Homo sapiens) | OR12D2 (Homo sapiens) | OR12D3 (Homo sapiens)
